Laboratory results taken from ChEMBL document CHEMBL1151750, “The fourth molybdenum containing enzyme mARC: cloning and involvement in the activation of N-hydroxylated prodrugs” (J Med Chem, 2008).

Legend:
Type in all cases: microsomes
Details in all cases: Microsome
[1] = target: T1, Mitochondrial amidoxime-reducing component 1 (Homo sapiens) (UniProt Q5VT66); test: (§1) Specific activity at molybdenum cofactor/metal-free precursor molybopterin bound human recombinant mARC1 expressed in Escherichia coli TP1000 assessed as reduction to guanabenz in complete reconstituted system containing microsomal cyt b5, NADH and microsomal NADH cyt b5 reductase per mg of protein at 0.5 mM by HPLC analysis
T1 sequence (whole entry): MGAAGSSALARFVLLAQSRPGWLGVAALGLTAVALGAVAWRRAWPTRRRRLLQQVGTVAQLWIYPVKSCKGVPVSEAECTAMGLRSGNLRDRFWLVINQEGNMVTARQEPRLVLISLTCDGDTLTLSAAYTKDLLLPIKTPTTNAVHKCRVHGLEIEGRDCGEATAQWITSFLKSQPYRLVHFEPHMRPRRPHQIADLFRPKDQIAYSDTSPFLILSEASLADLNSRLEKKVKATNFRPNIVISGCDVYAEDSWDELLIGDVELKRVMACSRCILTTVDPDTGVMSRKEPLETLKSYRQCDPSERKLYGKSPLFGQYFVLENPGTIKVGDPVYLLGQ
In short: (§2)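 His6-tagged human mARC1 expressed in E. coli TP1000 (22 °C, IPTG induction, 1 mM sodium molybdate added) and Ni-NTA purified. Assay mix: 100 µg mARC1, 0.05 U pig liver microsomal NADH cyt b5 reductase, 200 pmol microsomal cyt b5, 0.5 mM N-hydroxylated substrate, 1 mM NADH, 100 mM potassium phosphate pH 6.0. Omitted components as stated per line. Aerobic, 37 °C, 3 min preincubation, NADH start, 15 or 20 min, methanol stop. Product quantified by HPLC; mean ± SD, n=4.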

[2] = target: T1, Mitochondrial amidoxime-reducing component 1 (Homo sapiens); test: as §1, with “melagatran” for “guanabenz”; in short: as §2
[3] = target: T1, Mitochondrial amidoxime-reducing component 1 (Homo sapiens); test: as §1, with “pentamidine monoamidoxime” for “guanabenz”; in short: as §2
[4] = target: T1, Mitochondrial amidoxime-reducing component 1 (Homo sapiens); test: as §1, with “pentamidine” for “guanabenz”; in short: as §2
[5] = target: T1, Mitochondrial amidoxime-reducing component 1 (Homo sapiens); test: as §1, with “diminazene” for “guanabenz”; in short: as §2
[6] = target: T1, Mitochondrial amidoxime-reducing component 1 (Homo sapiens); test: as §1, with “diminazene monoamidoxime” for “guanabenz”; in short: as §2
[7] = target: T1, Mitochondrial amidoxime-reducing component 1 (Homo sapiens); test: as §1, with “debrisoquine” for “guanabenz”; in short: as §2
[8] = target: T1, Mitochondrial amidoxime-reducing component 1 (Homo sapiens); test: as §1, with “to benzamidine” for “to guanabenz”, “in” for “in complete”, “cyt b5 and” for “cyt b5,”, “NADH without” for “NADH and”, “NADH cytochrome” for “NADH cyt”; in short: as §2
[9] = target: T1, Mitochondrial amidoxime-reducing component 1 (Homo sapiens); test: as §1, with “benzamidine” for “guanabenz”, “in” for “in complete”, “containing” for “containing microsomal cyt b5,”, “reductase without microsomal cytochrome b5” for “reductase”; in short: as §2
[10] = target: T1, Mitochondrial amidoxime-reducing component 1 (Homo sapiens); test: as §1, with “benzamidine” for “guanabenz”; in short: as §2

In the case of N=C(NO)N/N=C/c1c(Cl)cccc1Cl, the Activity [1] is reported as 20.4 nmol/min.

N/C(=N\O)c1ccc(CNC(=O)[C@@H]2CCN2C(=O)[C@H](NCC(=O)O)C2CCCCC2)cc1 gave an Activity [2] of 0.48 nmol/min.

Compound N/C(=N\O)c1ccc(OCCCCCOc2ccc(/C(N)=N/O)cc2)cc1 has an Activity [3] of 0.56 nmol/min and an Activity [4] of 0.49 nmol/min.

N=C(N)c1ccc(OCCCCCOc2ccc(/C(N)=N\O)cc2)cc1 was tested, and the Activity [4] was 6.59 nmol/min.

N/C(=N\O)c1ccc(/N=N/Nc2ccc(/C(N)=N/O)cc2)cc1 gave an Activity [5] of 0.05 nmol/min and an Activity [6] of 4.31 nmol/min.

Work on N/C(=N\O)N1CCc2ccccc2C1 yielded an Activity [7] of 15.9 nmol/min.

In the case of N/C(=N\O)c1ccccc1, the Activity [8] is reported as 0.2 nmol/min, the Activity [9] is reported as 0.23 nmol/min and the Activity [10] is reported as 1.3 nmol/min.
